Rows were chosen to be rich in hits. Some 2.9% of all compounds tested hit in one or more screens of this group.
SENP8 block-1: SENP8 protease inhibition. AID 2540. inhibition, % at 10 µM. Q96LD8. 330,000 compounds, 1.2% hits. purified SENP8, Z-RLRGG-aminoluciferin cleavage, luminescence; in the data active = inhibition above about 50%
SENP8 block-2: blocks human SENP8 cleavage of Nedd8 substrate | recombinant SENP8, Nedd8 substrate fluorescence | inhibition, % at 20 µM | AID 602440 | 360,000 compounds, 0.64% hits; in the data active = inhibition mostly above about 40%, no sharp cut-off; inactive = mostly below about 27%
SENP6 inh: SENP6 protease inhibition. Q9GZR1. Recombinant SENP6 catalytic domain, aminoluciferin luminescence. inhibition, % at 10 µM. 330,000 compounds, 1.8% hits. AID 2599;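 active = inhibition above about 50% at the single tested dose, limit read from the data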;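 also: plate controls were DMSO wells with enzyme for no effect and DMSO wells lacking enzyme for full effect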
HSP90 inh: inhibitors of HSP90 luciferase refolding in rabbit reticulocyte lysate | luciferase refolding luminescence, 3 h | inhibition, % at 5.6 µM | 290,000 compounds, 0.91% hits | AID 1789;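 active = inhibition above the screen-wide mean plus 3 SD, computed separately per campaign, cut at about 16% in these data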;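 also: 0% = DMSO wells and 100% = 60 µM geldanamycin wells; inhibitors lower the luminescence because luciferase stays unfolded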
SENP7 inh: inhibitors of human SENP7 protease. Q9BQF6. recombinant SENP7, Z-RLRGG-aminoluciferin luminescence, 40 min. inhibition, % at 5 µM. 330,000 compounds, 1.5% hits. AID 434973;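 active = inhibition above about 50% at the single test dose, limit read from the data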;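 also: plate controls were DMSO with enzyme for no effect and no enzyme buffer wells for full effect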
SENP1 inh: inhibitors of human SENP1 SUMO protease catalytic domain. 360,000 compounds, 0.21% hits. inhibition, % at 10 µM. Q9P0U3. AID 624204. recombinant SENP1 catalytic domain, CyPet-SUMO1-YPet FRET cleavage;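 active = inhibition at least 30% at 10 µM, raw YFP signal under a set limit, fluorescence ratio 0.5 to 1.5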;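 also: 0% = enzyme with DMSO and 100% = no enzyme wells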
Target sequence (Q9P0U3 419-644 limits assumed): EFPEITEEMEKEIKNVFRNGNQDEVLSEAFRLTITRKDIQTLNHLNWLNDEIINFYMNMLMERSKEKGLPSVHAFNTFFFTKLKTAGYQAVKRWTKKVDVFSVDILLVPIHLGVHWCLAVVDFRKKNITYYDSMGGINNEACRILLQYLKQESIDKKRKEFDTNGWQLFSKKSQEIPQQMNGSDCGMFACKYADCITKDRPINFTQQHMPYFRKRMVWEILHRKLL
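Test system: human SENP1 catalytic domain; medium: Tris pH 8 buffer plus EDTA, NaCl, BME, BSA, NP40, catalase; incubation: 50 min reaction at room temperature; technique: FRET, CFP and YFP emission; controls: no-enzyme low control and enzyme-plus-DMSO high control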
SENP8 confirm: human SENP8 inhibition, confirmed; shares compounds with SENP7 inh; Recombinant SENP8, Z-RLRGG-aminoluciferin luminescence, 60 min; inhibition, % at 12.5 µM; 6,200 compounds, 40% hits; AID 488912;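 active = mean inhibition across replicates above about 50%, limit read from the data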
SENP6 conf: confirmation of human SENP6 protease inhibitors; shares compounds with SENP7 inh; recombinant SENP6, Z-RLRGG-aminoluciferin luminescence; inhibition, % at 12.5 µM; 6,200 compounds, 58% hits; AID 488915
SENP7 conf: confirmation of human SENP7 protease inhibitors; shares compounds with SENP7 inh; 6,200 compounds, 69% hits; inhibition, % at 12.5 µM; recombinant SENP7, Z-RLRGG-aminoluciferin luminescence, 40 min; AID 488917
Casp3 select: caspase-3 inhibition (SENP selectivity assay); shares compounds with SENP7 inh; purified caspase-3, Z-DEVD-aminoluciferin luminescence, 60 min; inhibition, % at 12.5 µM; 6,200 compounds, 60% hits; AID 488918;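 active = mean inhibition above about 50%, limit read from the data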;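 also: plate controls were enzyme with DMSO for no effect and wells without caspase-3 for full effect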
Target sequence (P42574 28-227 limits assumed): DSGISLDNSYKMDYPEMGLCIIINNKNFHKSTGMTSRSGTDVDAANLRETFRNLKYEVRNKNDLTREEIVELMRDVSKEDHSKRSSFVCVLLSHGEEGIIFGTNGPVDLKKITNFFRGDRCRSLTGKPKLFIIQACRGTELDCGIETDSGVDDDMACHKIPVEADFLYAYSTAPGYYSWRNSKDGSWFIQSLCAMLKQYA
Luc interf: interferes with luciferase luminescence in SENP counter-screen. shares compounds with SENP7 inh. Pre-incubated SENP8/Z-RLRGG-aminoluciferin, luciferase luminescence interference. inhibition, % at 12.5 µM. 6,200 compounds, 39% hits. AID 488919;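 active = mean inhibition above about 50% when retested at one dose, limit read from the data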;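 also: plate controls were DMSO wells with completed reaction for no effect and substrate without enzyme for full effect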
* hit, by the source's call.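 The calls were made as follows, unless noted: active = mean inhibition above about 50% in the one-dose retest (limit read from the data); inactive = the rest.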

For Cc1ccc(-c2nc3ccsc3c(=O)o2)cc1 the results were SENP8 block-1 -13, SENP8 block-2 27, SENP6 inh 55*, HSP90 inh -2, SENP7 inh 52*, SENP1 inh 6, SENP8 confirm 37, SENP6 conf 30, SENP7 conf 67*, Casp3 select 16 and Luc interf 56*.
Screening CN(C)c1ccc(C(=O)c2ccc(O)cc2O)cc1 returned SENP8 block-1 49, SENP8 block-2 31, SENP6 inh 67*, HSP90 inh 2, SENP7 inh 42, SENP1 inh 1, SENP8 confirm 54*, SENP6 conf 51*, SENP7 conf 83*, Casp3 select 46 and Luc interf 60*.
`COc1cc(/C=N/NC(=O)C2=NNC(=O)C2C)ccc1O` (stereo not given) gave SENP8 block-1 -2, SENP8 block-2 20, SENP6 inh -16, HSP90 inh -2, SENP7 inh 17 and SENP1 inh 1.
For Clc1ccc(C2=Nc3cc(Cl)ccc3OC2)cc1 the results were SENP8 block-1 76*, SENP8 block-2 11, SENP6 inh 81*, HSP90 inh 3, SENP7 inh 81*, SENP1 inh 2, SENP8 confirm 15, SENP6 conf 12, SENP7 conf 20, Casp3 select 41 and Luc interf -6.
Screening O=C(NCCCN1CCCC1=O)c1cccc(S(=O)(=O)Nc2ccc(Br)cc2)c1 returned SENP8 block-1 -15, SENP8 block-2 5, SENP6 inh 2, SENP7 inh -13 and SENP1 inh 3.
`Cc1[nH]c2ccccc2c1C(=O)C(=O)NC1CC(=O)N(c2ccc(F)cc2)C1` (stereo not given) gave SENP8 block-1 -6, SENP8 block-2 -5, SENP6 inh -10, SENP7 inh -4 and SENP1 inh 2.
`S=c1[nH]nc(Cc2ccc(Cl)cc2)o1` gave SENP8 block-1 0, SENP8 block-2 6, SENP6 inh -15, HSP90 inh 5, SENP7 inh -1 and SENP1 inh 1.
For CC(=O)N1CC(=O)N=C1SCC(=O)Nc1nc(-c2ccccc2)c(-c2ccccc2)s1 the results were SENP8 block-1 -21, SENP8 block-2 -64, SENP6 inh -7, HSP90 inh 3, SENP7 inh 6 and SENP1 inh 2.
Cc1ccn(-c2ccc(NC(=O)c3cccs3)cc2)n1 was read as SENP8 block-1 74*, SENP8 block-2 5, SENP6 inh 85*, HSP90 inh 2, SENP7 inh 80*, SENP1 inh 0, SENP8 confirm 78*, SENP6 conf 76*, SENP7 conf 94*, Casp3 select 88* and Luc interf 82*.
COc1ccc(C(=O)Nc2ccc(N3CCCC3)cc2)cc1OC was read as SENP8 block-1 95*, SENP8 block-2 -11, SENP6 inh 94*, HSP90 inh 0, SENP7 inh 19, SENP1 inh -6, SENP8 confirm 88*, SENP6 conf 98*, SENP7 conf 102*, Casp3 select 98* and Luc interf 89*.
COc1ccc(C(=O)/C=C/c2ccc(N3CCCCC3)c([N+](=O)[O-])c2)cc1 was read as SENP8 block-1 -7, SENP8 block-2 20, SENP6 inh -26, HSP90 inh 0, SENP7 inh 1 and SENP1 inh 5.

Source: PubChem BioAssay (several laboratories)
